According to ChEMBL document CHEMBL1155293 (Eur J Med Chem, 2009):
Calls of active or inactive are those of the source.

Columns and labels:
Mus musculus [1] = assay: Antinociceptive activity in Swiss mouse by inhibition of acetic acid-induced abdominal constriction at 10 mg/kg, ip after 20 mins; format: functional; conditions: Abdomen, route intraperitoneal
Procedure, shortened: (§1)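 Male Swiss mice (25–30 g) were pretreated i.p. 30 min before i.p. acetic acid (0.6%): 10 mg/kg for screening, or 3, 6 and 10 mg/kg for dose-response. Controls received vehicle (0.9% NaCl and Tween 80, 10 ml/kg i.p.). Abdominal constrictions plus stretching were counted cumulatively over 20 min at 23 ± 2 °C. Inhibition is relative to controls; ID50 by linear regression.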

[2] = Lipophilicity, log P of the compound; format: physicochemical; conditions: octanol/water
Mus musculus [3] = assay: Antinociceptive activity in Swiss mouse by inhibition of acetic acid-induced abdominal constriction at 250 mg/kg, po after 20 mins; format: functional, Abdomen; set-up: scale not given: the % may be the effect or the level left
Procedure, shortened: (§2)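 Oral dosing of male Swiss mice (25–30 g) at 100, 250 and 500 mg/kg, 30 min before i.p. acetic acid (0.6%). Vehicle was Tween 80 in 0.9% NaCl. Abdominal constrictions with stretching were counted cumulatively for 20 min at 23 ± 2 °C. Inhibition is relative to vehicle controls; mean ± SEM of six values.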

Mus musculus [4] = assay: Antinociceptive activity against capsaicin-induced neurogenic pain in ip dosed Swiss mouse by reduction of paw licking response; format: functional
Procedure, shortened: (§3)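 Capsaicin dissolved in absolute ethanol (final ≤5%), injected intraplantarly. Test compound given i.p. at 10, 30 and 60 mg/kg, 30 min before capsaicin, in Tween 80 plus 0.9% NaCl. Time spent licking the injected paw was timed over 5 min. Data are mean ± SEM; ID50 from linear regression as geometric mean with 95% confidence limits. ANOVA with Newman–Keuls test.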

Mus musculus [5] = assay: Antinociceptive activity against glutamate-induced pain in Swiss mouse assessed as reduction in time spent on paw licking and biting at 30 mg/kg, ip; format: functional; set-up: scale not given: the % may be the effect or the level left; conditions: route intraperitoneal
Procedure, shortened: (§4)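 Dosing was i.p. at 10, 30 or 60 mg/kg, 30 min before intraplantar glutamate (30 µmol/paw) into the right hindpaw. Time spent licking or biting the injected paw was timed from 0 to 15 min. Mean ± SEM of six values; ID50 from linear regression as geometric mean with 95% confidence limits. ANOVA with Newman–Keuls test.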

Mus musculus [6] = assay: Antinociceptive activity against formalin-induced pain in Swiss mouse assessed as reduction of time spent in paw licking and biting at 30 mg/kg, ip after 0 to 5 mins; format: functional; set-up: scale not given: the % may be the effect or the level left; conditions: route intraperitoneal
Procedure, shortened: (§5)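 Swiss mice, 6–8 per group, housed at 22 ± 2 °C on a 12 h light/dark cycle. Compound given i.p. at 6, 10 or 30 mg/kg in Tween 80/0.9% NaCl vehicle (Tween ≤5%) before intraplantar formalin. Licking was scored for the first phase (0–5 min) and second phase (15–30 min). Mean ± SEM of six values; ID50 by linear regression with 95% confidence limits.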

Mus musculus [7] = assay: Antinociceptive activity in Swiss mouse assessed as reduction in response latency at 10 mg/kg, ip after 30 mins by hot plate method; format: functional, organism-based; set-up: dose 10 mg/kg
Procedure, shortened: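 Mice received saline, morphine 10 mg/kg s.c., or test compound 10 mg/kg i.p. 30 min before testing on a hot plate at 56 ± 1 °C. Latency to hindpaw licking, paw shaking or jumping was recorded. Mice with baseline latency above 20 s were excluded; cut-off was 30 s. Mean ± SEM of six values.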

Mus musculus [8] = assay: Antinociceptive activity in ip dosed Swiss mouse by inhibition of formalin induced pain after 0 to 5 mins; format: functional; conditions: read-out: ID50 (the source's name); procedure, shortened: as §5
Mus musculus [9] = assay: Antinociceptive activity against glutamate-induced pain in ip dosed Swiss mouse assessed as reduction in time spent on paw licking and biting; format: functional; procedure, shortened: as §4
Mus musculus [10] = assay: Antinociceptive activity in po dosed Swiss mouse by inhibition of acetic acid-induced abdominal constriction; format: functional; conditions: Abdomen, read-out: ID50 (the source's name); procedure, shortened: as §2
Mus musculus [11] = assay: Antinociceptive activity in Swiss mouse by inhibition of acetic acid-induced abdominal constriction at 100 mg/kg, po after 20 mins; format: functional, Abdomen; set-up: scale not given: the % may be the effect or the level left; procedure, shortened: as §2
Mus musculus [12] = assay: Antinociceptive activity in Swiss mouse by inhibition of acetic acid-induced abdominal constriction at 500 mg/kg, po after 20 mins; format: functional, Abdomen; set-up: scale not given: the % may be the effect or the level left; procedure, shortened: as §2
Mus musculus [13] = assay: Antinociceptive activity against formalin-induced pain in Swiss mouse assessed as reduction of time spent in paw licking and biting at 10 mg/kg, ip after 0 to 5 mins; format: functional; set-up: scale not given: the % may be the effect or the level left; conditions: route intraperitoneal; procedure, shortened: as §5
Mus musculus [14] = assay: Antinociceptive activity against formalin-induced pain in Swiss mouse assessed as reduction of time spent in paw licking and biting at 30 mg/kg, ip after 15 to 30 mins; format: functional; set-up: scale not given: the % may be the effect or the level left; conditions: route intraperitoneal; procedure, shortened: as §5
Mus musculus [15] = assay: Antinociceptive activity in ip dosed Swiss mouse by inhibition of acetic acid-induced abdominal constriction after 20 mins; format: functional; conditions: Abdomen, read-out: ID50 (the source's name); procedure, shortened: as §1
Mus musculus [16] = assay: Antinociceptive activity against capsaicin-induced neurogenic pain in Swiss mouse by reduction of paw licking response at 30 mg/kg, ip; format: functional; set-up: scale not given: the % may be the effect or the level left; conditions: route intraperitoneal; procedure, shortened: as §3
Mus musculus [17] = assay: Antinociceptive activity against formalin-induced pain in Swiss mouse assessed as reduction of time spent in paw licking and biting at 10 mg/kg, ip after 15 to 30 mins; format: functional; set-up: scale not given: the % may be the effect or the level left; conditions: route intraperitoneal; procedure, shortened: as §5
Mus musculus [18] = assay: Antinociceptive activity against glutamate-induced pain in Swiss mouse assessed as reduction in time spent on paw licking and biting at 60 mg/kg, ip; format: functional; set-up: scale not given: the % may be the effect or the level left; conditions: route intraperitoneal; procedure, shortened: as §4
Mus musculus [19] = assay: Antinociceptive activity in ip dosed Swiss mouse by inhibition of formalin induced pain after 15 to 30 mins; format: functional; conditions: read-out: ID50 (the source's name); procedure, shortened: as §5
Mus musculus [20] = assay: Antinociceptive activity against glutamate-induced pain in Swiss mouse assessed as reduction in time spent on paw licking and biting at 10 mg/kg, ip; format: functional; set-up: scale not given: the % may be the effect or the level left; conditions: route intraperitoneal; procedure, shortened: as §4
Mus musculus [21] = assay: Antinociceptive activity against capsaicin-induced neurogenic pain in Swiss mouse by reduction of paw licking response at 60 mg/kg, ip; format: functional; set-up: scale not given: the % may be the effect or the level left; conditions: route intraperitoneal; procedure, shortened: as §3
Mus musculus [22] = assay: Antinociceptive activity against formalin-induced pain in ip dosed Swiss mouse assessed as reduction of time spent in paw licking; format: functional; conditions: for ED50: read-out: ID50 (the source's name); procedure, shortened: as §5
[23] = read-out: ID50 (the source's name)

## CCOC(=O)/C=C/c1ccc(O)c(O)c1 [ETHYL CAFFEATE]
Mus musculus [1]
  inhibition in vivo at 10 mg/kg: 58.1%
[2]
  logP: 1.93

## CC(C)CCOC(=O)/C=C/c1ccc(O)c(O)c1
Mus musculus [1]
  inhibition in vivo at 10 mg/kg: 75.8%
[2]
  logP: 3.21

## O=C(O)/C=C/c1ccc(O)c(O)c1 [CAFFEIC ACID]
Mus musculus [1]
  inhibition in vivo at 10 mg/kg: 34.6%

## COC(=O)/C=C/c1ccc(O)c(O)c1 [METHYLCAFFEATE]
Mus musculus [1]
  inhibition in vivo at 10 mg/kg: 54.5%
[2]
  logP: 1.56

## CCCCCCCCOC(=O)/C=C/c1ccc(O)c(O)c1
Mus musculus [1]
  inhibition in vivo at 10 mg/kg: 46.2%
[2]
  logP: 5.02

## CC(C)COC(=O)/C=C/c1ccc(O)c(O)c1
Mus musculus [1]
  inhibition in vivo at 10 mg/kg: 52%
[2]
  logP: 2.68

## O=C(/C=C/c1ccc(O)c(O)c1)OCc1ccccc1 [BENZYL CAFFEATE]
Mus musculus [1]
  inhibition in vivo at 10 mg/kg: 8.8%
[2]
  logP: 3.15

## O=C(/C=C/c1ccc(O)c(O)c1)OCCc1ccccc1 [CAFFEIC ACID PHENETHYL ESTER]
Mus musculus [1]
  inhibition in vivo at 10 mg/kg: 27.5%
[2]
  logP: 3.36

## CCCCCCCCCCCCOC(=O)/C=C/c1ccc(O)c(O)c1
Mus musculus [3]
  Activity: 32.4%
Mus musculus [4]
  Activity: Dose-dependent effect
Mus musculus [4]; [23]
  ED50: 46.6 mg/kg
Mus musculus [5]
  Activity: 46.3%
Mus musculus [1]
  inhibition in vivo at 10 mg/kg: 78.8%
Mus musculus [6]
  Activity: 56.2%
Mus musculus [7]
  Activity: inactive
Mus musculus [8]
  ED50: 26.2 mg/kg
Mus musculus [9]
  Activity: Dose-dependent effect
Mus musculus [9]; [23]
  ED50: 38.4 mg/kg
Mus musculus [10]
  ED50: ≥ 500 mg/kg
Mus musculus [11]
  Activity: 22.2%
Mus musculus [12]
  Activity: 45.7%
[2]
  logP: 7.04
Mus musculus [13]
  Activity: 20.7%
Mus musculus [14]
  Activity: 56.8%
Mus musculus [15]
  ED50: 5.25 mg/kg
Mus musculus [16]
  Activity: 36.9%
Mus musculus [17]
  Activity: 34.4%
Mus musculus [18]
  Activity: 65.2%
Mus musculus [19]
  ED50: 23.8 mg/kg
Mus musculus [20]
  Activity: 25.6%
Mus musculus [21]
  Activity: 58.6%
Mus musculus [22]
  Activity: Dose-dependent effect

## CC(=O)Oc1ccccc1C(=O)O [ASPIRIN]
Mus musculus [1]
  inhibition in vivo at 10 mg/kg: 35%
[2]
  logP: 0.68
Mus musculus [15]
  ED50: 125 µmol/kg
Mus musculus [22]
  ED50: 123 µmol/kg

## CC(C)OC(=O)/C=C/c1ccc(O)c(O)c1
Mus musculus [1]
  inhibition in vivo at 10 mg/kg: 31%
[2]
  logP: 2.3

## CCCCOC(=O)/C=C/c1ccc(O)c(O)c1 [BUTYL CAFFEATE]
Mus musculus [1]
  inhibition in vivo at 10 mg/kg: 45%
[2]
  logP: 2.99

## CC(=O)Nc1ccc(O)cc1 [ACETAMINOPHEN]
Mus musculus [1]
  inhibition in vivo at 10 mg/kg: 38%
[2]
  logP: 1.43
Mus musculus [15]
  ED50: 133 µmol/kg
Mus musculus [22]
  ED50: 120 µmol/kg
